Shown are actives, neighbours in structure and some others; about 3.9% of the full set was active somewhere.
tim23-1 inh: inhibits growth of tim23-1 mutant yeast. AID 463212. 330,000 compounds, 1.3% hits. inhibition, % at 20 µM. S. cerevisiae tim23-1 growth, BacTiter-Glo luminescence, 24 h;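 active = growth inhibition of the mutant yeast at or above 50%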;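 note: temperature-sensitive mutant grown at 25 °C; plate controls were DMSO-treated mutant yeast for no effect and medium wells lacking yeast for full effect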
XBP1 UPR activ: activators of adaptive arm of unfolded protein response (XBP1) | CHO-XBP1 luciferase reporter, IRE1-XBP1 UPR activation, luminescence; percent of tunicamycin response, DMSO as zero | activation, % at 20 µM | 330,000 compounds, 0.33% hits | AID 463104;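 active = versus positive control, 20 µM dose yields 30% or more activation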;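 note: 100% = tunicamycin at 10 µg/mL and 0% = DMSO only wells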
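Assay system: CHO-XBP1 luciferase reporter cells; Schedule: 6 h treatment, 37 °C; Detection: glow luminescence from Steady-Glo reagent; Benchmarks: high control tunicamycin 10 µg/mL final, low control DMSO vehicle only.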
tim10-1 inh: growth inhibitors of tim10-1 mutant yeast; inhibition, % at 20 µM; S. cerevisiae tim10-1 ts strain growth, BacTiter-Glo, 24 h; AID 463190; 330,000 compounds, 2.2% hits;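 active = inhibition of at least 40%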;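 note: mutant grown at 25 °C; 0% = DMSO wells with yeast and 100% = wells holding no yeast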
TIM10 inh: TIM10 yeast growth inhibition; AID 463195; inhibition, % at 10 µM; 330,000 compounds, 1.4% hits; S. cerevisiae TIM10 strain growth, BacTiter-Glo luminescence, 24 h;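 active = inhibition of 40% or more at the single tested concentration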;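 note: wild-type TIM10 isogenic control strain grown at permissive 25 °C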
UPR CHOP act: activators of apoptotic arm of unfolded protein response (CHOP). CHO-CHOP luciferase reporter, UPR activation, luminescence; percent of tunicamycin response over DMSO baseline. activation, % at 10 µM. 330,000 compounds, 0.34% hits. AID 449763;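 active = at 10 µM dose, activation of 40% or more, normalized to positive control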;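 note: 100% = tunicamycin at 10 µg/mL and 0% = DMSO alone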
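Test system: CHO CHOP reporter cells. Input: 500 CHO-CHOP cells per well. Medium: F12 with 10% FBS. Technique: luciferase luminescence. Measure: percent activation relative to tunicamycin control. Dosing: 10 µM compound, 0.5% DMSO. Timing: 16-18 h cell attachment, then 6 h compound exposure, 37 °C.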
CHOP UPR conf: confirmation of apoptotic unfolded protein response (CHOP) activators. activation, % at 10 µM. shares compounds with UPR CHOP act. AID 463112. CHO-CHOP cells, CHOP-luciferase reporter luminescence; percent of tunicamycin response, DMSO as zero. 1,000 compounds, 64% hits; in the data active = activation above about 33%;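 note: 0% = DMSO wells and 100% = tunicamycin 10 µg/mL wells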
tim10-1 confirm: confirmation of tim10-1 mutant yeast growth inhibitors; S. cerevisiae tim10-1 ts strain growth, BacTiter-Glo, 24 h; shares compounds with tim10-1 inh; AID 463213; 7,400 compounds, 56% hits; inhibition, % at 20 µM;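 active = inhibition of yeast growth at or above a set limit in either of two repeat tests at 20 µM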;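 note: tim10-1 mutant grown at permissive 25 °C to find synthetic lethal compounds; 0% = DMSO yeast wells and 100% = medium wells without yeast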
TIM10 conf: TIM10 yeast growth inhibition, confirmed; S. cerevisiae tim10 strain growth, BacTiter-Glo luminescence, 24 h; shares compounds with TIM10 inh; 4,600 compounds, 63% hits; inhibition, % at 10 µM;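 active = inhibition of yeast growth at or above a set limit in either of two replicates at 10 µM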;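 note: this counterscreen used the strain with wild-type TIM10; 0% = yeast with DMSO and 100% = medium wells lacking yeast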
tim23-1 conf: tim23-1 yeast growth inhibition, confirmed. shares compounds with tim23-1 inh. S. cerevisiae tim23-1 growth, BacTiter-Glo luminescence, 24 h. inhibition, % at 20 µM. 4,400 compounds, 83% hits. AID 463218;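 active = inhibition above about 39% in either of two replicate wells at 20 µM, limit read from the data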;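 note: temperature-sensitive tim23-1 mutant grown at 25 °C; 0% = DMSO wells with yeast and 100% = medium wells without yeast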
Active calls of the source: *.

How did Cc1ccc(C(=O)NNC(=O)CSc2nnc3c(n2)[nH]c2ccc(C)cc23)cc1 do in these assays?
tim23-1 inh: -6; XBP1 UPR activ: -1; tim10-1 inh: -8; TIM10 inh: -7; UPR CHOP act: -1

How did FC(F)(F)c1nc2ccccc2n2c(-c3ccc(Cl)cc3Cl)nnc12 do in these assays?
tim23-1 inh: 49; XBP1 UPR activ: 1; tim10-1 inh: 32; TIM10 inh: 4; UPR CHOP act: 2

What do the screens show for `CCOC(=O)/C(=C\c1ccc(Cl)cc1)c1nc2sc(C)c(C)c2c(=O)[nH]1`?
tim23-1 inh: 72*; XBP1 UPR activ: -2; tim10-1 inh: 48*; TIM10 inh: 44*; UPR CHOP act: 59*; CHOP UPR conf: 198*; tim10-1 confirm: 49*; TIM10 conf: 13; tim23-1 conf: 61*

What do the screens show for `COc1ccc(-n2nc(C#N)c(Cl)cc2=O)cc1`?
tim23-1 inh: 61*; XBP1 UPR activ: -6; tim10-1 inh: 47*; TIM10 inh: 31; UPR CHOP act: 149*; CHOP UPR conf: 73*; tim10-1 confirm: 30; tim23-1 conf: 48*

What do the screens show for `COc1ccc(O)c(/C=N/n2c(-c3ccco3)csc2=Nc2cccnc2)c1`?
tim23-1 inh: 16; XBP1 UPR activ: 8; tim10-1 inh: 2; TIM10 inh: 11; UPR CHOP act: 0

Results for O=[N+]([O-])c1ccc(C=Nc2ccc(Cl)c([N+](=O)[O-])c2)s1 ?
tim23-1 inh: 51*; XBP1 UPR activ: -3; tim10-1 inh: 65*; TIM10 inh: 85*; UPR CHOP act: 61*; CHOP UPR conf: 49*; tim10-1 confirm: 71*; TIM10 conf: 88*; tim23-1 conf: 77*

What do the screens show for `CSCCC(NC(=O)c1ccco1)C(=O)Nc1ccc(C)cn1` (configuration not stated)?
tim23-1 inh: 3; XBP1 UPR activ: 2; tim10-1 inh: 1; TIM10 inh: -1; UPR CHOP act: 2

How did Cc1csc(SCC(=O)Nc2ccc(Cl)cn2)n1 do in these assays?
tim23-1 inh: -15; XBP1 UPR activ: 0; tim10-1 inh: 8; TIM10 inh: 19; UPR CHOP act: -4

How did CC(O)(CS(=O)(=O)Cc1ccc(Cl)cc1)C(=O)Nc1cccc(C(F)(F)F)c1 (configuration not stated) do in these assays?
tim23-1 inh: 7; XBP1 UPR activ: -1; tim10-1 inh: 23; TIM10 inh: 6; UPR CHOP act: -2

Results for COc1ccc(C(C[N+](=O)[O-])c2c(C)[nH]n(-c3ccccc3)c2=O)cc1 (configuration not stated) ?
tim23-1 inh: 76*; XBP1 UPR activ: -7; tim10-1 inh: 21; TIM10 inh: 10; UPR CHOP act: 89*; CHOP UPR conf: 0; tim23-1 conf: 67*

Results for O/N=C/c1cn(-c2ccccc2)nc1-c1cccnc1 ?
tim23-1 inh: 7; XBP1 UPR activ: 0; tim10-1 inh: 15; TIM10 inh: 7; UPR CHOP act: 2

Results for Cc1cccc(N=Nc2ccc(O)c3ncccc23)c1 ?
tim23-1 inh: 60*; XBP1 UPR activ: 7; tim10-1 inh: 18; TIM10 inh: 17; UPR CHOP act: 86*; CHOP UPR conf: 69*; tim23-1 conf: 56*

How did COc1ccc(CN2CCNC(=O)C2CC(=O)NCC2CCOCC2)c(F)c1 (configuration not stated) do in these assays?
tim23-1 inh: 12; XBP1 UPR activ: -4; tim10-1 inh: 13; TIM10 inh: 1; UPR CHOP act: 3

Results for NS(=O)(=O)c1ccc(CNC(=O)Cc2ccsc2)cc1 ?
tim23-1 inh: 9; XBP1 UPR activ: -6; tim10-1 inh: -17; TIM10 inh: 1; UPR CHOP act: -3

How did C=CCN(c1ccccc1)S(=O)(=O)c1cccc(C(=O)NC2CCN(Cc3ccccc3)CC2)c1 do in these assays?
tim23-1 inh: -4; XBP1 UPR activ: -3; tim10-1 inh: 4; TIM10 inh: -1; UPR CHOP act: -1

How did C=CCNC(=S)N/N=C(\C)c1ccccn1 do in these assays?
tim23-1 inh: 61*; XBP1 UPR activ: 1; tim10-1 inh: 9; TIM10 inh: -16; UPR CHOP act: 211*; CHOP UPR conf: 203*; tim23-1 conf: 51*

How did Cc1cc(C(=O)CCl)c(C)n1CCc1ccccc1 do in these assays?
tim23-1 inh: 66*; XBP1 UPR activ: 6; tim10-1 inh: 36; TIM10 inh: 37; UPR CHOP act: 196*; CHOP UPR conf: 204*; tim23-1 conf: 16

What do the screens show for `CCc1cc2c(=O)c(-c3nc(C)cs3)coc2cc1O`?
tim23-1 inh: -5; XBP1 UPR activ: 2; tim10-1 inh: 5; TIM10 inh: 10; UPR CHOP act: 7

What do the screens show for `Cc1c(C(=O)N(Cc2nccn2C)C(C)C)oc2c(F)cccc12`?
tim23-1 inh: 1; XBP1 UPR activ: -2; tim10-1 inh: 19; TIM10 inh: -3; UPR CHOP act: 2

Results for Cc1cccc(C(=O)NCCC(=O)NCc2ccccc2Cl)c1 ?
tim23-1 inh: -7; XBP1 UPR activ: -2; tim10-1 inh: -7; TIM10 inh: 3; UPR CHOP act: 0

What do the screens show for `Cc1cccc(C(=O)Nc2ccc(C(=O)/C=C/c3ccncc3)cc2)c1`?
tim23-1 inh: 62*; XBP1 UPR activ: -9; tim10-1 inh: 34; TIM10 inh: 26; UPR CHOP act: 49*; CHOP UPR conf: -9; tim23-1 conf: 59*

What do the screens show for `CCn1cc(C(=O)N[C@H](C(=O)NCCCN2CCOCC2)C(C)C)c(=O)c2cc3c(cc21)OCO3`?
tim23-1 inh: -6; XBP1 UPR activ: -3; tim10-1 inh: -16; TIM10 inh: -2; UPR CHOP act: 0

Assay outcomes deposited in PubChem BioAssay by Sanford-Burnham Center for Chemical Genomics.
